Test results: ChEMBL document CHEMBL5058577, “EUbOPEN Chemogenomics Library 2 (Multiplex)” (2022)

Test system: Fibroblast
Assay: Multiplex assay against human fibroblast
Format: toxicity, cell-based
Procedure, shortened: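 Hoechst33342, BioTracker Green Microtubule Cytoskeleton Dye, MitoTracker Red and Annexin V Alexa Fluor 680 were added to live cells at seeding, and imaging on a CQ1 microscope at 37°C and 5% CO2 followed compound addition. Gating by CellPathfinder machine learning separated cells into Hoechst high-intensity objects or normal cells, then normal cells into healthy, pyknosed or fragmented nuclei, then pyknosed cells into mitotic or apoptotic. Per cents of healthy-nucleus cells are reported for the tubulin, mitochondrial-mass and membrane-permeability phenotypes.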

[1] = 12 h, 1 µM, compound concentration 1 uM, replicate 1
[2] = 12 h, 1 µM, compound concentration 1 uM, replicate 2
[3] = 12 h, 10 µM, compound concentration 10 uM, replicate 1
[4] = 12 h, 10 µM, compound concentration 10 uM, replicate 2
[5] = 24 h, 1 µM, compound concentration 1 uM, replicate 1
[6] = 24 h, 1 µM, compound concentration 1 uM, replicate 2
[7] = 24 h, 10 µM, compound concentration 10 uM, replicate 1
[8] = 24 h, 10 µM, compound concentration 10 uM, replicate 2
[9] = 48 h, 1 µM, compound concentration 1 uM, replicate 1
[10] = 48 h, 1 µM, compound concentration 1 uM, replicate 2
[11] = 48 h, 10 µM, compound concentration 10 uM, replicate 1
[12] = 48 h, 10 µM, compound concentration 10 uM, replicate 2

For `CN(C)CCCc1cc(C(=O)Nc2ccc(-c3ccncc3)cc2)ccc1O.Cl.Cl`, the “Population Apoptotic (%)” value [1] was 31%, the “Population Fragmented Nuclei (%)” value [1] was 15% and the “Population Healthy Nuclei (%)” value [1] was 65%. The “Population Hoechst High Intensity Objects (%)” value [1] was 4%, the “Population Membrane Permeable-Phenotype (%)” value [1] was 0% and the “Population Mitochondria Different-Phenotype (%)” value [1] was 7%. The “Population Mitotic Cells (%)” value [1] was 68%, the “Population Normal (%)” value [1] was 95% and the “Population Pyknosed Nuclei (%)” value [1] was 18%. The “Population Tubulin-Different-Phenotype (%)” value [1] was 22%, the “Total Cell Count” value [1] was 122 and the “Population Apoptotic (%)” value [2] was 44%. For the same molecule, the “Population Fragmented Nuclei (%)” value [2] was 22%, the “Population Healthy Nuclei (%)” value [2] was 52% and the “Population Hoechst High Intensity Objects (%)” value [2] was 2%. For the same molecule, the “Population Membrane Permeable-Phenotype (%)” value [2] was 4%, the “Population Mitochondria Different-Phenotype (%)” value [2] was 4% and the “Population Mitotic Cells (%)” value [2] was 55%. The “Population Normal (%)” value [2] was 97%, the “Population Pyknosed Nuclei (%)” value [2] was 24% and the “Population Tubulin-Different-Phenotype (%)” value [2] was 40%. For the same molecule, the “Total Cell Count” value [2] was 120, the “Population Apoptotic (%)” value [3] was 68% and the “Population Fragmented Nuclei (%)” value [3] was 33%. The “Population Healthy Nuclei (%)” value [3] was 58%, the “Population Hoechst High Intensity Objects (%)” value [3] was 7% and the “Population Membrane Permeable-Phenotype (%)” value [3] was 0%. The “Population Mitochondria Different-Phenotype (%)” value [3] was 15%, the “Population Mitotic Cells (%)” value [3] was 31% and the “Population Normal (%)” value [3] was 92%. For the same molecule, the “Population Pyknosed Nuclei (%)” value [3] was 7%, the “Population Tubulin-Different-Phenotype (%)” value [3] was 43% and the “Total Cell Count” value [3] was 305. The “Population Apoptotic (%)” value [4] was 48%, the “Population Fragmented Nuclei (%)” value [4] was 31% and the “Population Healthy Nuclei (%)” value [4] was 51%. The “Population Hoechst High Intensity Objects (%)” value [4] was 4%, the “Population Membrane Permeable-Phenotype (%)” value [4] was 4% and the “Population Mitochondria Different-Phenotype (%)” value [4] was 6%. For the same molecule, the “Population Mitotic Cells (%)” value [4] was 51%, the “Population Normal (%)” value [4] was 95% and the “Population Pyknosed Nuclei (%)” value [4] was 17%. The “Population Tubulin-Different-Phenotype (%)” value [4] was 45%, the “Total Cell Count” value [4] was 236 and the “Population Apoptotic (%)” value [5] was 30%. For the same molecule, the “Population Fragmented Nuclei (%)” value [5] was 16%, the “Population Healthy Nuclei (%)” value [5] was 66% and the “Population Hoechst High Intensity Objects (%)” value [5] was 1%. The “Population Membrane Permeable-Phenotype (%)” value [5] was 2%, the “Population Mitochondria Different-Phenotype (%)” value [5] was 3% and the “Population Mitotic Cells (%)” value [5] was 70%. For the same molecule, the “Population Normal (%)” value [5] was 98%, the “Population Pyknosed Nuclei (%)” value [5] was 17% and the “Population Tubulin-Different-Phenotype (%)” value [5] was 25%. For the same molecule, the “Total Cell Count” value [5] was 119, the “Population Apoptotic (%)” value [6] was 37% and the “Population Fragmented Nuclei (%)” value [6] was 22%. The “Population Healthy Nuclei (%)” value [6] was 50%, the “Population Hoechst High Intensity Objects (%)” value [6] was 4% and the “Population Membrane Permeable-Phenotype (%)” value [6] was 1%. The “Population Mitochondria Different-Phenotype (%)” value [6] was 7%, the “Population Mitotic Cells (%)” value [6] was 62% and the “Population Normal (%)” value [6] was 95%. For the same molecule, the “Population Pyknosed Nuclei (%)” value [6] was 27%, the “Population Tubulin-Different-Phenotype (%)” value [6] was 45% and the “Total Cell Count” value [6] was 111. For the same molecule, the “Population Apoptotic (%)” value [7] was 47%, the “Population Fragmented Nuclei (%)” value [7] was 30% and the “Population Healthy Nuclei (%)” value [7] was 63%. For the same molecule, the “Population Hoechst High Intensity Objects (%)” value [7] was 6%, the “Population Membrane Permeable-Phenotype (%)” value [7] was 0% and the “Population Mitochondria Different-Phenotype (%)” value [7] was 11%. For the same molecule, the “Population Mitotic Cells (%)” value [7] was 52%, the “Population Normal (%)” value [7] was 93% and the “Population Pyknosed Nuclei (%)” value [7] was 5%. The “Population Tubulin-Different-Phenotype (%)” value [7] was 40%, the “Total Cell Count” value [7] was 339 and the “Population Apoptotic (%)” value [8] was 42%. The “Population Fragmented Nuclei (%)” value [8] was 31%, the “Population Healthy Nuclei (%)” value [8] was 53% and the “Population Hoechst High Intensity Objects (%)” value [8] was 4%. The “Population Membrane Permeable-Phenotype (%)” value [8] was 5%, the “Population Mitochondria Different-Phenotype (%)” value [8] was 5% and the “Population Mitotic Cells (%)” value [8] was 57%. For the same molecule, the “Population Normal (%)” value [8] was 95%, the “Population Pyknosed Nuclei (%)” value [8] was 14% and the “Population Tubulin-Different-Phenotype (%)” value [8] was 42%. For the same molecule, the “Total Cell Count” value [8] was 242, the “Population Apoptotic (%)” value [9] was 62% and the “Population Fragmented Nuclei (%)” value [9] was 28%. For the same molecule, the “Population Healthy Nuclei (%)” value [9] was 59%, the “Population Hoechst High Intensity Objects (%)” value [9] was 0% and the “Population Membrane Permeable-Phenotype (%)” value [9] was 0%. The “Population Mitochondria Different-Phenotype (%)” value [9] was 1%, the “Population Mitotic Cells (%)” value [9] was 37% and the “Population Normal (%)” value [9] was 99%. The “Population Pyknosed Nuclei (%)” value [9] was 12%, the “Population Tubulin-Different-Phenotype (%)” value [9] was 29% and the “Total Cell Count” value [9] was 126. For the same molecule, the “Population Apoptotic (%)” value [10] was 50%, the “Population Fragmented Nuclei (%)” value [10] was 23% and the “Population Healthy Nuclei (%)” value [10] was 54%. For the same molecule, the “Population Hoechst High Intensity Objects (%)” value [10] was 8%, the “Population Membrane Permeable-Phenotype (%)” value [10] was 1% and the “Population Mitochondria Different-Phenotype (%)” value [10] was 5%. For the same molecule, the “Population Mitotic Cells (%)” value [10] was 50%, the “Population Normal (%)” value [10] was 91% and the “Population Pyknosed Nuclei (%)” value [10] was 21%. For the same molecule, the “Population Tubulin-Different-Phenotype (%)” value [10] was 46%, the “Total Cell Count” value [10] was 111 and the “Population Apoptotic (%)” value [11] was 56%. For the same molecule, the “Population Fragmented Nuclei (%)” value [11] was 28%, the “Population Healthy Nuclei (%)” value [11] was 60% and the “Population Hoechst High Intensity Objects (%)” value [11] was 11%. For the same molecule, the “Population Membrane Permeable-Phenotype (%)” value [11] was 0%, the “Population Mitochondria Different-Phenotype (%)” value [11] was 8% and the “Population Mitotic Cells (%)” value [11] was 43%. The “Population Normal (%)” value [11] was 88%, the “Population Pyknosed Nuclei (%)” value [11] was 11% and the “Population Tubulin-Different-Phenotype (%)” value [11] was 48%. For the same molecule, the “Total Cell Count” value [11] was 321, the “Population Apoptotic (%)” value [12] was 51% and the “Population Fragmented Nuclei (%)” value [12] was 35%. For the same molecule, the “Population Healthy Nuclei (%)” value [12] was 53%, the “Population Hoechst High Intensity Objects (%)” value [12] was 2% and the “Population Membrane Permeable-Phenotype (%)” value [12] was 3%. For the same molecule, the “Population Mitochondria Different-Phenotype (%)” value [12] was 2%, the “Population Mitotic Cells (%)” value [12] was 48% and the “Population Normal (%)” value [12] was 97%. The “Population Pyknosed Nuclei (%)” value [12] was 10%, the “Population Tubulin-Different-Phenotype (%)” value [12] was 39% and the “Total Cell Count” value [12] was 261.
